# MEKK2 mut-MEK5 = MEK5 binding signal on mutant MEKK2 PB1, primary screen, biochemical, multiplex bead flow cytometry, Alexa488-MEK5 | Alexa488-MEK5 binding to MEKK2 mutant | percent response, % at 10 µM | 290,000 tested, 0.35% active | AID 1530, 2009; in the data active = percent response above about 24%, passing the limit was not always enough
# Rce1 inhib = yeast Rce1p protease inhibitors, primary screen, biochemical, fluorescence, cell-free homogeneous; AID 2563, 2010; CAAX prenyl protease 2 (Saccharomyces cerevisiae (strain ATCC 204508 / S288c)), Q03530; yeast membranes, quenched prenylated peptide cleavage fluorescence; calls only; 290,000 tested, 0.27% active;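 active = fall in fluorescence gain of 50% or more versus controls, with final raw signal at or below 3038400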;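 note: plate controls were neutral control wells for no effect and wells lacking membranes for full effect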
# Target sequence (Q03530 whole entry, looked up): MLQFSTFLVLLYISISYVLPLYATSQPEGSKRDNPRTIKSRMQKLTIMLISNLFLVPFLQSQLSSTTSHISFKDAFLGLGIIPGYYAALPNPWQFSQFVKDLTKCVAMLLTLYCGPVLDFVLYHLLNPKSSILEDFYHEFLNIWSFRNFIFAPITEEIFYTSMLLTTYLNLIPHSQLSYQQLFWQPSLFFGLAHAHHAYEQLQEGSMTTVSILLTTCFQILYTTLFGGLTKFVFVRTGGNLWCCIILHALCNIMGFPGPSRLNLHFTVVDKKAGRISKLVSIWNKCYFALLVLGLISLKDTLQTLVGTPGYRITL
# MEKK2wt PB1 HTS = modulators of MEK5 binding to wildtype MEKK2, primary screen, biochemical, multiplex bead flow cytometry, Alexa488-MEK5; Alexa488-MEK5 binding to MEKK2 WT; actives lie on both sides; binding response (% of control), % at 10 µM; 290,000 tested, 1.1% active; Mitogen-activated protein kinase kinase kinase 2 (Homo sapiens), Q9Y2U5; AID 1531, 2009; in the data active = binding response below about 67% or above about 130%
# T cell HTS = modulators of CD8 T cell-vesicle binding, primary screen, mouse 2C CD8+ T cells, flow cytometry. response (vesicle binding), % at 7 µM. 2C CD8+ T cell-vesicle binding; active compounds read low. 330,000 tested, 0.068% active. AID 2052, 2009;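 active = response, share of CD8 T cells binding vesicles, and their 90th percentile fluorescence all below set limits, cut at about 80% in these data, passing the limit was not always enough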;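 note: values below 100% mean blocked vesicle binding to the CD8+ T cells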
#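 System: murine 2C transgenic CD8+ T lymphocytes; also added: QL9-loaded Drosophila micro-vesicles; times: binding 1.5 h at 37 °C; measured by: flow cytometry, PE anti-B7-1 (FL2) versus Alexa647 anti-CD8 (FL8), PFA-fixed; control set: Peptide-free naked vesicles (low) and QL9 vesicles with 0.7% DMSO vehicle (high)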
# MEKK3 PB1 HTS = modulators of MEKK3-MEK5 PB1 binding, primary screen, biochemical, wildtype MEKK3, multiplex bead flow cytometry, Alexa488-MEK5. Mitogen-activated protein kinase kinase kinase 3 (Homo sapiens), Q99759. bead-based flow cytometry, Alexa488-MEK5 binding to MEKK3; actives lie on both sides; 0 = blocked by unlabeled MEK5, 100 = vehicle. binding response (% of control), % at 10 µM. 290,000 tested, 1.4% active;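 active = binding response more than 3 SD above or below the average of its plate-row segment, actives on both sides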;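 note: Alexa488 bead fluorescence after subtracting the streptavidin-only scavenger bead signal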
# UCH37 DUB inh = inhibitors of human UCH37 deubiquitinase, primary screen, biochemical, Ub-AMC cleavage, fluorescence; 330,000 tested, 0.33% active; Ubiquitin carboxyl-terminal hydrolase isozyme L5 (Homo sapiens), Q9Y5K5; purified proteasome/UCH37; AID 588478, 2011; inhibition, % (test concentration not listed);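 active = mean inhibition over replicate wells above about 20%, limit read from the data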;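 note: 0% = compound-free wells with enzyme and 100% = wells lacking proteasome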
# Target sequence (Q9Y5K5 whole entry, looked up): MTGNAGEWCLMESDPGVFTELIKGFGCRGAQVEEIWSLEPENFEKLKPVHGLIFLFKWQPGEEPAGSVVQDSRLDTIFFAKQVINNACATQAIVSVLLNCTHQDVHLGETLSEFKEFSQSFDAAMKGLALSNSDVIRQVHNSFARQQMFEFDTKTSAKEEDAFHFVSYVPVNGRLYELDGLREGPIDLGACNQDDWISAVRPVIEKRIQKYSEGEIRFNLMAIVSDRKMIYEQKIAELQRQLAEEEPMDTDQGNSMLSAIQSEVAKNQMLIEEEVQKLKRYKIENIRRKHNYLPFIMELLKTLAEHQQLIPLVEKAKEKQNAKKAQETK
#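 Reagent: Ub-AMC substrate; assay system: Proteasome-associated human UCH37 deubiquitinase; controls: no-proteasome and no-compound wells; read-out: % inhibition of Ub-AMC cleavage fluorescence; timing: 30 min preincubation with enzyme, 25 min cleavage at room temperature; signal: AMC fluorescence from Ub-AMC cleavage, excitation 355 nm, emission 460 nm; buffer or medium: Tris-HCl pH 7.4 plus ovalbumin, ATP-MgCl2, DTT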
# MEKK2wt confirm = modulators of MEK5 binding to wildtype MEKK2, confirmation, biochemical, single concentration, multiplex bead flow cytometry; shares compounds with MEKK3 PB1 HTS; Alexa488-MEK5 binding to MEKK2 WT; actives lie on both sides; binding response (% of control), % at 10 µM; 5,900 tested, 2.4% active; AID 1892, 2009; in the data active = binding response below about 16% or above about 210%; inactive = in between
# MEKK2mut-MEK5 = mutant MEKK2 PB1-MEK5 binding signal retest – biochemical, single concentration, multiplex bead flow cytometry, confirmation. percent response, % at 10 µM. AID 1893, 2009. 5,900 tested, 2% active. Alexa488-MEK5 binding to MEKK2 mutant. shares compounds with MEKK3 PB1 HTS; in the data active = percent response mostly above about 71%, no sharp cut-off; inactive = mostly below about 38%;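 note: higher means compound restores mutant binding toward wildtype level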
# MEKK3 confirm = MEKK3 wild-type PB1 binding to MEK5, inhibitors, confirmation, biochemical, bead multiplex flow cytometry, single concentration, wildtype | binding response (% of control), % at 10 µM | Alexa488-MEK5 binding to MEKK3; active compounds read low | 5,900 tested, 1.8% active | shares compounds with MEKK3 PB1 HTS;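 active = binding response below 72% of control, or above a set upper limit, though filed actives all read lower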;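 note: 100% = DMSO only wells and 0% = binding blocked by excess unlabeled MEK5; lower values mean stronger disruption of MEK5 binding to MEKK3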
# The depositor's hits bear a star; i = inactive; nt = not tested or not shown; [ ] = remark or other dose. Sampled rows, rich in hits. Any-hit rate of the full collection: about 2.5%.
SMILES,MEKK2 mut-MEK5,Rce1 inhib,MEKK2wt PB1 HTS,T cell HTS,MEKK3 PB1 HTS,UCH37 DUB inh,MEKK2wt confirm,MEKK2mut-MEK5,MEKK3 confirm
COc1ccc(S(=O)(=O)N(c2onc(C)c2Cl)S(=O)(=O)c2ccc(OC)c(OC)c2)cc1OC,9,i,120,402,131*,1,110,4,102
CCOC(=O)c1ccc(N2C(=O)CC(Nc3ccc(O)cc3)C2=O)cc1 (stereo not given),28,i,110,163,128*,2,100,8,104
COc1ccc(NC(=O)Cc2c(F)cccc2Cl)c(OC)c1,-8,i,3.0*[inhibitor],284,1.0*[inhibitor],3,102,-1,100
O=C(CN1CCSCC1)NN=Cc1ccccc1F,nt,nt,nt,nt,nt,3,nt,nt,nt
CC(C)[C@H](NC(N)=O)C(=O)Nc1cccc([N+](=O)[O-])c1,7,i,132,173,143*,4,108,2,106
CCN1CCN(CCCNC(=O)c2ccc3c(Cl)c4c(nc3c2)CCCC4)CC1,6,i,116,65,103,7,nt,nt,nt
CCn1c(SCc2ccc(C#N)cc2)nnc1-c1cccc(Cl)c1,nt,i,nt,368,nt,0,nt,nt,nt
Cc1ccc(-n2ncc3c(NNC(=O)Cc4ccccc4)ncnc32)cc1,1,i,108,288,143*,3,104,9,106
Cc1nc2ccccc2c(=O)n1N=Cc1cccnc1,nt,nt,nt,nt,nt,3,nt,nt,nt
C#CCOCCOCCOCCNc1nc(N2CCN(C(=O)[C@H]([C@@H](C)CC)n3cc([C@@H](N)CC(C)C)nn3)CC2)nc(N2CCN(C(=O)[C@H](Cc3ccc(O)cc3)n3cc([C@@H](N)CC(C)C)nn3)CC2)n1,35,i,150*,i,112,5,150,30,108
COc1ccccc1N(CC(=O)NN=Cc1c(O)ccc2ccccc12)S(C)(=O)=O,nt,nt,nt,nt,nt,0,nt,nt,nt
Cc1ccc(S(=O)(=O)N/N=C\c2ccc(C)o2)cc1,1,i,100,121,98,nt,nt,nt,nt
CNC[C@@H](C)NC[C@@H](Cc1ccccc1)NCCc1ccccc1,5,i,131,533,110,0,nt,nt,nt
Cc1ccc(-c2ccc(SCC(=O)N3CCN(c4ccccc4)CC3)nn2)cc1,1,i,105,300,138*,-2,105,-3,102
CC(C(=O)N(C)Cc1ccccc1)N1CCN(C/C=C/c2ccccc2)CC1 (stereo not given),1,i,98,233,95,2,nt,nt,nt
CCOC(=O)/C(C#N)=C/c1cc2ccccc2nc1N1CCCCC1,-5,i,80,196,98,4,nt,nt,nt
Cc1nnc(NN=Cc2cc([N+](=O)[O-])c(N3CCC(C)CC3)cc2N2CCC(C)CC2)n1N,nt,nt,nt,nt,nt,7,nt,nt,nt
COc1cc(/C=C2\SC(=S)N(N3CCOCC3)C2=O)cc(OC)c1OC,-1,i,91,238,141*,5,100,-1,104
CCOc1cc(CNCCO)cc(Br)c1OCc1ccccc1Cl,12,i,142*,330,102,8,148,33,104
O=C(NC1CC2CCCC(C1)N2Cc1ccccc1)C1CCCCC1 (stereo not given),6,i,130,483,146*,-2,96,-6,100
COc1ccc(C(=O)NC(=S)NNC(=O)c2cnccn2)cc1,0,i,106,349,114,9,nt,nt,nt
Cc1nc(C)c(C(=O)NN=Cc2cn(C)c3ccccc23)s1,nt,nt,nt,nt,nt,9,nt,nt,nt
Cn1nnnc1SCC(=O)Nc1ccccc1Cc1ccccc1,-24,i,3.0*[inhibitor],87,3.0*[inhibitor],0,100,-2,102
Cc1occc1-c1nnc(SCC(=O)c2ccc(Cl)cc2)n1CC1CCCO1 (stereo not given),-26,i,3.0*[inhibitor],362,2.0*[inhibitor],1,105,4,104
Cc1nc(-n2nnc(CO)c2CO)nc2c1CCC2,4,i,116,480,138*,2,93,-3,100
SMILES,MEKK2 mut-MEK5,Rce1 inhib,MEKK2wt PB1 HTS,T cell HTS,MEKK3 PB1 HTS,UCH37 DUB inh,MEKK2wt confirm,MEKK2mut-MEK5,MEKK3 confirm
O=C(Cn1cc[n+](CC(=O)c2ccccc2)c1)c1ccccc1,4,i,104,196,98,-1,nt,nt,nt
CC(=NNC(=O)c1c(Cl)c(C)nn1C)c1ccc(NC(=O)c2ccncc2)cc1,nt,nt,nt,nt,nt,-29,nt,nt,nt
Brc1ccc(N=C/C=C/C=C/Nc2ccc(Br)cc2)cc1,140*,nt,38*,0,46*[inhibitor],nt,48,-30,64*
O=C(CN1CCC(C(O)(c2ccccc2)c2ccccc2)CC1)Nc1ccccc1,0,nt,97,217,97,4,nt,nt,nt
Cc1cc(NS(=O)(=O)c2ccc(NC(=O)CSc3nc4ncc(Br)cc4[nH]3)cc2)nc(C)n1,18,i,119,328,123,4,nt,nt,nt
O=C(NCCCN1CCOCC1)c1ccco1,5,i,102,164,100,1,nt,nt,nt
CCC(C)[C@H](N)c1cn([C@@H](Cc2cc3ccccc3[nH]2)C(=O)N2CCNCC2)nn1 (stereo not given in full),34,i,151*,nt,92,3,147,45,111
CCCCCOc1ccc(Br)cc1C(C)=NNC1=NCCN1,nt,nt,nt,nt,nt,1,nt,nt,nt
C=CCn1c(=C(C#N)c2nnc3n2CCCCC3)sc(=Cc2ccc(O)cc2)c1=O,nt,nt,nt,nt,nt,9,nt,nt,nt
